High-throughput results (PubChem)
Rows were chosen to be rich in hits. Some 2.5% of all compounds tested hit in one or more screens of this group.
SENP1 inh: inhibitors of human SENP1 SUMO protease catalytic domain. Q9P0U3. recombinant SENP1 catalytic domain, CyPet-SUMO1-YPet FRET cleavage. inhibition, % at 10 µM. 360,000 tested, 0.21% active. AID 624204;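 active means inhibition at least 30% at 10 µM, raw YFP signal under a set limit, fluorescence ratio 0.5 to 1.5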
Target sequence (Q9P0U3 419-644 limits assumed): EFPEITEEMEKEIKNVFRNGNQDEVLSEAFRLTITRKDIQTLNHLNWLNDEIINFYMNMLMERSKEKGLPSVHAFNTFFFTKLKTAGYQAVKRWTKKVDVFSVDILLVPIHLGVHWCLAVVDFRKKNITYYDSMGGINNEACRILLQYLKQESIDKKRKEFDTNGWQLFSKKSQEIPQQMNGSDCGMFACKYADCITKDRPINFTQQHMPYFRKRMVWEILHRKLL
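system = hSENP1 catalytic domain, recombinant | reagent = SFCypet-SUMO1-SFYpet substrate at 25 nM | doses = one dose per compound, 10 µM, 0.5% DMSO | incubation = enzyme reaction for 50 min at room temperature, dark | measured by = FRET, CFP and YFP emission | controls = no-enzyme low, enzyme-DMSO high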
GRK2 inh: human GRK2 inhibition via aptamer displacement. bead flow cytometry, FAM-aptamer displacement from GRK2. inhibition of aptamer binding, % at 10 µM. 330,000 tested, 0.59% active. AID 488847;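 active means inhibition of aptamer binding above 40%, roughly 3 SD of noise, on plates passing a quality check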;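 further: median bead fluorescence of bound FAM aptamer so fluorescent compounds give negative values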
ABHD5-PLIN5 inh: blocks binding of human ABHD5 to perilipin-5. Q00G26+Q8WTS1. Split G. princeps luciferase complementation, luminescence, 4 h. inhibition, % at 4 µM. 360,000 tested, 0.78% active;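 active means inhibition above the mean inhibition across every tested compound plus 3 SD, cut at about 22% in these data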
NadD inh: NadD (S. aureus) enzyme inhibition; purified NadD enzyme, colorimetric absorbance read-out; inhibition, % at 20 µM; 360,000 tested, 0.78% active; AID 602399; in the data active means inhibition above about 26%
Beta2AR agonist: activates human beta-2 adrenergic receptor causing internalization. P07550. Am2.2-beta2AR cells, FAP receptor internalization, flow cytometry. response, % (no concentration beside the values). 340,000 tested, 0.43% active. AID 504454;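 active means response above a set limit, near 3 SD of response in nonfluorescent compounds, cut at about 42% in these data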
Target sequence (P07550 whole entry, looked up): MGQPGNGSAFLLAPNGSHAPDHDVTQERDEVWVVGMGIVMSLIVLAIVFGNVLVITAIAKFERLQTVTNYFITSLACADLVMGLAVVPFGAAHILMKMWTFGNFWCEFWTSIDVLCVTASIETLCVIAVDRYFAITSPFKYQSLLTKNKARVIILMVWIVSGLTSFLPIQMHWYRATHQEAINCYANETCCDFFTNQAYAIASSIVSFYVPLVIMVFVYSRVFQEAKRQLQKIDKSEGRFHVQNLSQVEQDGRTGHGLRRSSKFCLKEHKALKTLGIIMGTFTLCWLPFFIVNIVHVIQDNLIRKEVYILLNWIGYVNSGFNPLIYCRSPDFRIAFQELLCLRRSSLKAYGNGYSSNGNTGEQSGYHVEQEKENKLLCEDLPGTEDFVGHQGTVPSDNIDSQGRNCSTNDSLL
Each line names hits and unclear results; the compound was inactive in the other large screens.

N#C/C(N=Nc1ccccc1O)=N\Nc1ccccc1O	SENP1 inh 33.2
CCN(CC)c1ccc(NC2=C(Cl)C(=O)c3ccccc3C2=O)cc1	Beta2AR agonist 74
COc1cc(N=Nc2cccc(S(N)(=O)=O)c2)c2ccccc2c1N	SENP1 inh 48
CC(/C=C/c1ccco1)=N/NC(=O)c1ccccc1Cl	ABHD5-PLIN5 inh 22
COc1ccc2c(c1)CCC1C2CCC2(C)C(O)C(=O)CC12 (centres undefined)	none (no result: GRK2 inh)
CCOC(=O)C1=C(C)c2ccccc2OC1(CC)C(=O)OCC (centres undefined)	none
C=CCNc1nc(-c2ccc(Cl)cc2)cs1	none
O=C(CN1CCCN(S(=O)(=O)c2ccc(Br)s2)CC1)Nc1ccc(Cl)cc1	ABHD5-PLIN5 inh 50
COc1ccc(/C=C/CN2CCC(n3nccc3NC(=O)C3CC3)CC2)cc1	none
O=C(/C=C/c1ccco1)NCC1COc2ccccc2O1 (centres undefined)	none
COc1ccccc1C(CNC(=O)c1ccc(S(=O)(=O)NCc2ccco2)cc1)N(C)C (centres undefined)	none
COc1cc(OC)c(C2=NOC(C(=O)N3CCc4ccccc4C3)C2)cc1Cl (centres undefined)	none
NC(=S)n1[nH]c(-c2ccc([N+](=O)[O-])cc2)c(N=Nc2ccc(O)cc2)c1=O	NadD inh 54
S=c1sc2c(Cl)ncnc2n1-c1ccccc1	Beta2AR agonist 103 (no result: GRK2 inh)
CCOC(=O)C1(Cc2cccc(Cl)c2)CCCN(C(=O)c2ccc(COC)s2)C1 (centres undefined)	none
CCCCCCCCCCn1c2c(c(=N)c3c1CCC3)CCC2	ABHD5-PLIN5 inh 23
CCC1CSC(Nc2ccc(C(=O)/C=C/c3ccc(OC)c(OC)c3)cc2)=N1 (centres undefined)	GRK2 inh 48
CC1(NC(=O)CC[N+](C)(C)CCO)CS(=O)(=O)CC1S(=O)(=O)[O-] (centres undefined)	GRK2 inh 47 (no result: SENP1 inh, ABHD5-PLIN5 inh, NadD inh, Beta2AR agonist)
CC[C@]12c3[nH]c4ccc(OC)cc4c3CCN1C(=O)C(CC(=O)NCc1ccco1)C[C@@H]2C(=O)N1CCN(C(=O)c2ccco2)CC1 (some centres undefined)	none
O=[N+]([O-])c1ccc(N/N=C/c2ccc(O)c(O)c2O)c(S(=O)(=O)N2CCOCC2)c1	NadD inh 29 (no result: GRK2 inh)
CC(C)CC1=C/C(=C/c2ccc(-c3ccccc3)o2)C(=O)O1	NadD inh 74.4
Cc1ccccc1C(=O)N1CCc2cc(-c3nc(NC(=O)Cc4ccc5c(c4)OCO5)sc3C)ccc21	NadD inh 47
Cc1cccc(N(C(=O)c2snc(C(N)=O)c2N)C(C(=O)NCC2CCCO2)c2ccc(N(C)C)cc2)c1C (centres undefined)	GRK2 inh 99
CNC(=O)C(=O)NCC1OCCCN1S(=O)(=O)c1ccc(F)cc1C (centres undefined)	none
CC1(N=Cc2cc(Cl)ccc2O)COP(=O)(NC2CCCC2)OC1 (centres undefined)	none (no result: GRK2 inh)
CCCn1c(C(C)Nc2nc(-c3ccc(Cl)c([N+](=O)[O-])c3)cs2)nc2ccccc21 (centres undefined)	none
Cc1cc2ccccn2c1C(=O)c1ccc(N/N=C/c2ccc(C(=O)O)cc2)c([N+](=O)[O-])c1	none (no result: GRK2 inh)
CCC(C)c1ccc(NC(=S)NCc2cccnc2)cc1 (centres undefined)	none
Clc1cccc(C2Nc3cccc4cccc(c34)N2)c1	NadD inh 27
O=C(CSc1nnc(NC2CCCCC2)s1)Nc1ccc2c(c1)C(=O)c1ccccc1C2=O	NadD inh 46
CC[C@]12c3[nH]c4cc(-c5ccco5)ccc4c3CCN1C(=O)[C@@H](CC(=O)NCCN1CCOCC1)C[C@@H]2C(=O)N1CCN(C(=O)c2ccco2)CC1	none
O=C(O)C1CCCN1C(=O)C1CCN(S(=O)(=O)c2cccc(C(F)(F)F)c2)CC1 (centres undefined)	none (no result: GRK2 inh)
O=C1c2ccccc2-c2onc3c(N4CCN(CCO)CC4)cc(N4CCN(C(=O)c5ccco5)CC4)c1c23	SENP1 inh 32
CC(C)NC(=S)NCc1cccnc1	GRK2 inh 99
Cc1cc(C(=O)Nc2cc(Br)ccc2O)on1	none
Cc1cc(C(=O)CSc2nnc(-c3cccc(F)c3)n2N)c(C)n1Cc1ccc2c(c1)OCO2	Beta2AR agonist 82
CC(=O)n1cc(N(C(=O)CCl)c2ccc(Cl)cc2)c2ccccc21	Beta2AR agonist 46
CC1CN(C(=O)c2cccc(S(=O)(=O)N3CCN(c4ccc(F)cc4)CC3)c2)CC(C)O1 (centres undefined)	none
Cc1cccc(C(=O)Nc2cccc(C(=O)NC3CCCC3)c2)c1	none
Cc1ccc(-n2c(CCC(=O)O)ccc2-c2cccs2)cc1	none
COc1cc(/C=N/n2c(-c3ccc4c(c3)NC(=O)CO4)csc2=Nc2cccc(C)c2)ccc1O	NadD inh 35
C/C(=N\NS(=O)(=O)c1ccccc1)c1cccc(NC(=O)c2cccc(Cl)c2)c1	GRK2 inh 60
O=C(Nc1cccc(C(F)(F)F)c1)c1ccc2nc(-c3ccco3)c(-c3ccco3)nc2c1	ABHD5-PLIN5 inh 38, NadD inh 65
CCCCc1nnc(NC(=O)c2ccc3c(=O)n4c(nc3c2)CCC4)s1	none
CC(NC(=O)CNC(=O)c1cccs1)c1cccc(C(F)(F)F)c1 (centres undefined)	none
CCOc1ccc(NC(=O)c2ccc3c(c2)S(=O)(=O)N=C2CCCCCN23)cc1	none (no result: GRK2 inh, Beta2AR agonist)
Cc1ccc(NC(=O)CN(C)CC(=O)N(C)Cc2ccccc2)cc1	none
CN(C)C=NC(=O)c1[nH]c2ccc(Cl)cc2c1-c1ccccc1	Beta2AR agonist 49
CN=c1scc(-c2cccs2)n1/N=C/c1ccc(O)c(O)c1O	Beta2AR agonist 106
Cc1ccccc1/C=N/Nc1ccnc2cc(Cl)ccc12	Beta2AR agonist 48
Cc1ccc(S(=O)(=O)N2CCN(C(=O)COC(=O)C3CCC3)CC2)cc1	none
O=C(CS(=O)c1ccc(C(F)(F)F)cc1[N+](=O)[O-])Oc1ccccc1 (centres undefined)	Beta2AR agonist 98.3
COc1cc(/C=C(\C#N)c2nc3ccc(C)cc3[nH]2)cc([N+](=O)[O-])c1O	none (no result: GRK2 inh)
CN(CC(=O)Nc1ccc(F)cc1)C(=O)c1ccc(OCc2ccccc2)cc1	none (no result: GRK2 inh)
O=C(OCC(=O)N1CCCC1=O)c1cc2ccccc2o1	none
CN(C)c1ccc(C(=O)N=c2sccn2C)cc1[N+](=O)[O-]	none
COC(=O)c1cc(S(=O)(=O)NCC2CCN(CCc3cccs3)CC2)cn1C	none
Cc1cccc(C)c1NC(=O)CSc1nc(N2CCOCC2)nc(N2CCOCC2)n1	none
O=C(COC(=O)CCN1C(=O)/C(=C\C=C\c2ccccc2)SC1=S)Nc1cc(F)ccc1F	NadD inh 35
CCOc1cc(C2Nc3cccc4cccc(c34)N2)ccc1O	NadD inh 30
COc1ccc(NC(=O)/C(C#N)=C\c2ccc(N3CCOCC3)o2)cc1	none
Cc1ccc(-c2nn(-c3ccccc3)cc2/C=N/NC(=O)CSc2nnc(C)n2-c2ccccc2)cc1	Beta2AR agonist 89.4
COc1ccc(NC(=O)CN2C(=O)C(=O)N(C3CCCC3)C2=O)c(OC)c1	none
Cc1nc2ccccc2c(=O)n1/N=C/c1ccccc1	none
Cc1c2cc[n+](CCN3CCCCC3)cc2c(C)c2c1[nH]c1ccc(O)cc12	NadD inh 48 (no result: GRK2 inh)
COc1ccccc1N1C(=O)C(Cl)=C(Nc2ccccc2O)C1=O	SENP1 inh 46.5 (no result: GRK2 inh)
